Calls of active or inactive are those of the source. No cut-off for these calls is given here.
What was measured:
[1] = Binding affinity to amyloid beta fibrils
Procedure, shortened: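 Competitive binding to Aβ1–40 aggregates, with [125I]TZDM as the radiolabeled reference ligand displaced by unlabeled test compound. Run in triplicate and reported as mean ± SD.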

[2] = Displacement of [125I]TZDM from amyloid beta (1 to 40) aggregates after 2 hrs by gamma counting
Procedure, shortened: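 Competition binding against [125I]TZDM as radiolabeled standard, using Aβ1–40 aggregates; run in triplicate, results as mean ± SD.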

Mus musculus [3] = organism: Mus musculus; assay: Binding affinity to beta-amyloid plaque in APP/PS1 transgenic mouse C57 brain after 20 mins by autoradiography; format: tissue-based; conditions: tested as the 125I-labelled form
Procedure, shortened: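 In vitro autoradiography of brain sections from AD model mice (C57, APP/PS1), labeled with the 125I-iodinated tracer.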

Mus musculus [4] = organism: Mus musculus; assay: Binding affinity to beta-amyloid plaque in APP/PS1 transgenic mouse C57 brain after 20 mins by fluorescent staining with thioflavin-S; format: tissue-based; conditions: tested as the 125I-labelled form

Structure (SMILES) | Ki [1] [µM] | Ki [2] [µM] | Activity (Mus musculus [3]) | Activity (Mus musculus [4])
CC(C)Cc1ccc([C@H](C)C(=O)O)cc1 [DEXIBUPROFEN] | 0.0444 |  |  | 
COc1ccc(/C=C/C(=O)n2ccc3ccccc32)cc1 |  | 0.0273 |  | 

More lines, in order of falling Ki [2], values ahead:

Ki [1] [µM] | Ki [2] [µM] | Activity (Mus musculus [3]) | Activity (Mus musculus [4]) | Structure (SMILES)
 | 0.128 |  |  | Cc1ccc2c(ccn2C(=O)/C=C/c2ccccc2)c1
 | 0.0181 |  |  | COc1ccc(/C=C/C(=O)n2ccc3cc(Cl)ccc32)cc1
 | 0.0084 | Active | Active | O=C(/C=C/c1ccccc1)n1ccc2cc(I)ccc21

Reference: ChEMBL document CHEMBL1828568, “Novel imaging agents for β-amyloid plaque based on the N-benzoylindole core” (Bioorg Med Chem Lett, 2011)
